Measured values taken from ChEMBL document CHEMBL1126048, “Synthesis and pharmacological investigation of the enantiomers of muscarone and allomuscarone” (J Med Chem, 1992).

Columns and labels:
Rattus norvegicus [1] = organism: Rattus norvegicus; assay: Hill coefficient for affinity to M1 muscarinic receptor of rat cerebral cortex
Cavia porcellus [2] = organism: Cavia porcellus; assay: In vitro potency against muscarinic preparation from guinea pig trachea; type: functional
In short: (§1)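 Isolated tissues: guinea pig atria, ileum and trachea, and rat jejunum and bladder. Agonist concentration–response curves were run, with potency expressed as −log EC50. Values are means ± SEM of six to nine experiments.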

Cavia porcellus [3] = organism: Cavia porcellus; assay: In vitro potency against muscarinic preparation from guinea pig ileum; type: functional; in short: as §1
Rattus norvegicus [4] = organism: Rattus norvegicus; assay: Hill coefficient for affinity to M3 muscarinic receptor of rat cerebral cortex
Cavia porcellus [5] = organism: Cavia porcellus; assay: In vitro potency against muscarinic preparation from guinea pig atria; type: functional; in short: as §1
Rattus norvegicus [6] = organism: Rattus norvegicus; assay: Hill coefficient for affinity to M2 muscarinic receptor of rat cerebral cortex
Rattus norvegicus [7] = organism: Rattus norvegicus; assay: In vitro potency against muscarinic preparation from rat jejunum; type: functional; in short: as §1
Cavia porcellus [8] = organism: Cavia porcellus; assay: In vitro potency against muscarinic preparation from guinea pig ileum.; type: functional; in short: as §1
Cavia porcellus [9] = organism: Cavia porcellus; assay: In vitro potency against muscarinic preparation from guinea pig atria.; type: functional; in short: as §1
Rattus norvegicus [10] = organism: Rattus norvegicus; assay: In vitro potency against muscarinic preparation from rat jejunum.; type: functional; in short: as §1
Rattus norvegicus [11] = organism: Rattus norvegicus; assay: In vitro potency against muscarinic preparation from rat bladder.; type: functional; in short: as §1
[12] = target: T1, Muscarinic acetylcholine receptor M1 (Rattus norvegicus) (UniProt P08482); conditions: Cerebral cortex
T1 sequence (whole entry): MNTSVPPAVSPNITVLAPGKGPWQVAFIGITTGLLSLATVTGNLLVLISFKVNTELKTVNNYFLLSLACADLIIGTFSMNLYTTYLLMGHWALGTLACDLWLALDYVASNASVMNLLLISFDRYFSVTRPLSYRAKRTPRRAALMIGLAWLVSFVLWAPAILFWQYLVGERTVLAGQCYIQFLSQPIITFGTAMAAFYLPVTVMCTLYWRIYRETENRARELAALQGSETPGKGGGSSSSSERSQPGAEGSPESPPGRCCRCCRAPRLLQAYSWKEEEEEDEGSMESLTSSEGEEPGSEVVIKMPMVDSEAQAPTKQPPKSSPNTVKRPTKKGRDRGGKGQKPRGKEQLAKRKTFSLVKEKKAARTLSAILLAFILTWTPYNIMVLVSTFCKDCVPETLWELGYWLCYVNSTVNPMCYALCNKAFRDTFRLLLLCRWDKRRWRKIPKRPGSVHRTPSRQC

[13] = target: T1, Muscarinic acetylcholine receptor M1 (Rattus norvegicus); conditions: Cerebral cortex; remark: listed apart in the source
Cavia porcellus [14] = organism: Cavia porcellus; assay: In vitro potency against muscarinic preparation from guinea pig trachea.; type: functional; in short: as §1

Structure (SMILES): C[C@@H]1O[C@H](C[N+](C)(C)C)CC1=O.[I-]
- nH (Rattus norvegicus [1]): 0.79
- EC50 (Cavia porcellus [2]): 1.12 nM
- EC50 (Cavia porcellus [3]): 0.794 nM
- nH (Rattus norvegicus [4]): 0.78
- EC50 (Cavia porcellus [5]): 1.2 nM
- nH (Rattus norvegicus [6]): 0.58
- EC50 (Rattus norvegicus [7]): 7.41 nM

Structure (SMILES): C[C@H]1O[C@H](C[N+](C)(C)C)CC1=O.[I-]
- nH (Rattus norvegicus [1]): 0.89
- nH (Rattus norvegicus [4]): 0.9
- EC50 (Cavia porcellus [8]): 148 nM
- EC50 (Cavia porcellus [9]): 229 nM
- nH (Rattus norvegicus [6]): 0.63
- EC50 (Rattus norvegicus [10]): 661 nM
- EC50 (Rattus norvegicus [11]): 2000 nM

Structure (SMILES): C[C@@H]1O[C@H](C[N+](C)(C)C)C[C@H]1O
- EC50 (Cavia porcellus [8]): 7.41 nM
- EC50 (Cavia porcellus [9]): 20.4 nM
- nH [12]: 1

Structure (SMILES): C[C@@H]1O[C@@H](C[N+](C)(C)C)CC1=O.[I-]
- nH (Rattus norvegicus [1]): 0.74
- nH (Rattus norvegicus [4]): 0.92
- EC50 (Cavia porcellus [8]): 3.47 nM
- EC50 (Cavia porcellus [9]): 5.13 nM
- nH (Rattus norvegicus [6]): 0.58
- EC50 (Rattus norvegicus [10]): 20.4 nM
- EC50 (Rattus norvegicus [11]): 105 nM

Structure (SMILES): C[C@H]1O[C@@H](C[N+](C)(C)C)C[C@@H]1O
- EC50 (Cavia porcellus [8]): 2400 nM
- EC50 (Cavia porcellus [9]): 6760 nM
- nH [13]: 0.76

Structure (SMILES): C[C@H]1O[C@@H](C[N+](C)(C)C)CC1=O.[I-]
- EC50 (Cavia porcellus [14]): 490 nM
- nH (Rattus norvegicus [1]): 1
- nH (Rattus norvegicus [4]): 1
- EC50 (Cavia porcellus [8]): 302 nM
- EC50 (Cavia porcellus [9]): 501 nM
- nH (Rattus norvegicus [6]): 0.6
- EC50 (Rattus norvegicus [11]): 3550 nM
